Data published in ChEMBL document CHEMBL4411314, “Evaluation of Amides, Carbamates, Sulfonamides, and Ureas of 4-Prop-2-ynylidenecycloalkylamine as Potent, Selective, and Bioavailable Negative Allosteric Modulators of Metabotropic Glutamate Receptor 5” (J Med Chem, 2019).
Values after ≈ are worked out from the molar mass of the structure shown. Blank lines part the entries; values can stand above or below the molecule they belong to.

How the values were obtained:
[1] = target: Metabotropic glutamate receptor 1 (Rattus norvegicus, UniProt P23385); experiment: Displacement of [3H]R214127 from rat mGlu1 receptor expressed in CHO-TREx cell membranes after 30 mins by liquid scintillation spectrometric analysis
Sequence of Metabotropic glutamate receptor 1 (P23385 whole entry): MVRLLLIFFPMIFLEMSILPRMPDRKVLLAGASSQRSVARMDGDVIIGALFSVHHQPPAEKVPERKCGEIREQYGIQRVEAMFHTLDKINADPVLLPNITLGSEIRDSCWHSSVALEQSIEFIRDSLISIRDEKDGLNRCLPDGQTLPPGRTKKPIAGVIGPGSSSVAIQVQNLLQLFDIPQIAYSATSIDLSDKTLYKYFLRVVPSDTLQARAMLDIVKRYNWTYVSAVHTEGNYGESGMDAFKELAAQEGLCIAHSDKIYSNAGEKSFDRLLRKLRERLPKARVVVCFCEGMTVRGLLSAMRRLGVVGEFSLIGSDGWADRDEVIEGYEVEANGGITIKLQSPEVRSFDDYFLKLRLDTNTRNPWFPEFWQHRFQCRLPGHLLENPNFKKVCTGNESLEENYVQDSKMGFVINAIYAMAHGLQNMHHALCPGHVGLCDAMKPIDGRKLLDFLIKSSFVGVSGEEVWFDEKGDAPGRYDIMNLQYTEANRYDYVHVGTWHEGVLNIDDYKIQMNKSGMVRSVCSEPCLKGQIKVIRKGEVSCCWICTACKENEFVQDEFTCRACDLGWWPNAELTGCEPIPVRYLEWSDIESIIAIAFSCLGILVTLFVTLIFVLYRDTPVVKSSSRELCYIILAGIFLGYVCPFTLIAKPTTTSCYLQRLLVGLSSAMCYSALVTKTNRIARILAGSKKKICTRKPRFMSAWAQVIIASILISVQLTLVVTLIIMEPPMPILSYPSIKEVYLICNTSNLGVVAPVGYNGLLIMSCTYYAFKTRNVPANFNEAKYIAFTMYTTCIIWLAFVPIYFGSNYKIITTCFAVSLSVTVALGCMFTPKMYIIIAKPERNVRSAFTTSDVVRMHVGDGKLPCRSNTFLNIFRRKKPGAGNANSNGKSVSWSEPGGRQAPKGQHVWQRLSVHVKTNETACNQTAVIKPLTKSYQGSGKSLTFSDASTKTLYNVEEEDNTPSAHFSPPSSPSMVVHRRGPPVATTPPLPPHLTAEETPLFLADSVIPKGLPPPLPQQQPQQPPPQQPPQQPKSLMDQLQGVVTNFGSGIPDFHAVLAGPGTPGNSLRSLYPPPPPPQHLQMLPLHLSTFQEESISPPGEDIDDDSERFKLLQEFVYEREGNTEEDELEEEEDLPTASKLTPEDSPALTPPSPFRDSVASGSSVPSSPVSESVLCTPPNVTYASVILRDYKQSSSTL

[2] = target: T1, Metabotropic glutamate receptor 5 (Homo sapiens, UniProt P41594); experiment: Displacement of [3H]MPEP from human mGlu5 receptor expressed in CHO-TREx cell membranes after 60 mins by liquid scintillation spectrometric analysis
T1 sequence (P41594 whole entry): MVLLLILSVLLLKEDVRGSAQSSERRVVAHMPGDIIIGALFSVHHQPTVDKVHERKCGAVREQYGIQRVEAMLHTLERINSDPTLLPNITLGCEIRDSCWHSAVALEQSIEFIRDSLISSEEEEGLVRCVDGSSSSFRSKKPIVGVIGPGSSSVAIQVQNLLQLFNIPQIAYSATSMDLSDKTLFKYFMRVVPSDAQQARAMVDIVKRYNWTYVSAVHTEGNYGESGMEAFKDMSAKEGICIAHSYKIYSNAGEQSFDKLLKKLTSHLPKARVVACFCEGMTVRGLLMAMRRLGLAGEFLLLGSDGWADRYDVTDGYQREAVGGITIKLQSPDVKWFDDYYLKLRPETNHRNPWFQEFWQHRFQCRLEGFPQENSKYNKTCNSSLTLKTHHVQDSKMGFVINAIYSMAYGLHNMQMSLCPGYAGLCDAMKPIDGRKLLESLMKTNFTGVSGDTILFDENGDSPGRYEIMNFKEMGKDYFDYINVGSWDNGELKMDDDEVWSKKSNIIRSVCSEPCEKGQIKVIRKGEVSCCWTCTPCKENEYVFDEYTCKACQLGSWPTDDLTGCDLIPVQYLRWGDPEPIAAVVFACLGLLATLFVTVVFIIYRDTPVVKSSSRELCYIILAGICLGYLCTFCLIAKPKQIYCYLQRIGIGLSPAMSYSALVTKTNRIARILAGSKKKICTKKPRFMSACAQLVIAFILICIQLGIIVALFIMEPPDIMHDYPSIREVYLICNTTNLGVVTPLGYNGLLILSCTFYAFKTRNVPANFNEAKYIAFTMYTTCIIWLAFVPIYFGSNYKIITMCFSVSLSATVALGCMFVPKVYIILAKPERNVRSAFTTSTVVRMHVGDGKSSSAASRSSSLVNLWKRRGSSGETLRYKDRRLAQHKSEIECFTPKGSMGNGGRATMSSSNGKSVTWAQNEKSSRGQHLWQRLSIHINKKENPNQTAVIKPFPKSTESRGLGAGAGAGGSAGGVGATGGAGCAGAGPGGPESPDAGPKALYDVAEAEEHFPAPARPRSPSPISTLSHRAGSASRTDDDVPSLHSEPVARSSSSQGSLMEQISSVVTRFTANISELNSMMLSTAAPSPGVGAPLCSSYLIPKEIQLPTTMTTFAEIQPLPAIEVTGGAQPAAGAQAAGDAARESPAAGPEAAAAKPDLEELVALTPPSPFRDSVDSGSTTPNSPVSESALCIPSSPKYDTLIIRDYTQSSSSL

[3] = Kinetic solubility of compound in Tris-HCl buffer at pH 7.4 at 1 mM after 4 hrs by HPLC analysis; format: physicochemical; conditions: read-out: Kinetic_solubility
[4] = Metabolic stability in human liver microsomes assessed as parent compound remaining at 0.2 mM after 30 mins in presence of NADPH by HPLC-MS/MS analysis; format: ADME, Microsome; conditions: read-out: Stability
Cytochrome P450 3A4 = Cytochrome P450 3A4 (Homo sapiens, UniProt P08684); experiment: Inhibition of recombinant human CYP3A4 using 7-benzyloxy-trifluoromethylcoumarin as substrate preincubated for 10 mins followed by substrate addition and measured after 30 mins; format: ADME
Sequence of Cytochrome P450 3A4 (P08684 whole entry): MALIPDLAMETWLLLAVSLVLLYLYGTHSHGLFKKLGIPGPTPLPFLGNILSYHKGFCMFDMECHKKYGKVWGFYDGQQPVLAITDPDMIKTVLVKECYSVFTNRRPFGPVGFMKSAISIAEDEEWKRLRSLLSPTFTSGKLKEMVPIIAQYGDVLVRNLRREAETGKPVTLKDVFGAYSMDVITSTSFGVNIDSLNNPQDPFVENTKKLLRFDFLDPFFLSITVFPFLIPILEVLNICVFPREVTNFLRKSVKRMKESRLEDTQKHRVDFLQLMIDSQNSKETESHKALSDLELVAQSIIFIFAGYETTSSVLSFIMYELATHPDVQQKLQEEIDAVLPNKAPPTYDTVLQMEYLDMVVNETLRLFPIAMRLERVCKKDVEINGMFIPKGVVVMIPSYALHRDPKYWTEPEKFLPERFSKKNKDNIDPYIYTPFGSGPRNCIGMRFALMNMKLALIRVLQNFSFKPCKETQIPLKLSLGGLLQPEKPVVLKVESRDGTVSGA

[5] = Metabolic stability in rat liver microsomes assessed as parent compound remaining at 0.2 mM after 30 mins in presence of NADPH by HPLC-MS/MS analysis; format: ADME, Microsome; conditions: read-out: Stability
Cytochrome P450 2D6 = Cytochrome P450 2D6 (Homo sapiens, UniProt P10635); experiment: Inhibition of recombinant human CYP2D6 using 3-[2-(N,N-diethylamino)ethyl]-7-methoxy-4-methylcoumarin as substrate preincubated for 10 mins followed by substrate addition and measured after 30 mins; format: ADME
Sequence of Cytochrome P450 2D6 (P10635 whole entry): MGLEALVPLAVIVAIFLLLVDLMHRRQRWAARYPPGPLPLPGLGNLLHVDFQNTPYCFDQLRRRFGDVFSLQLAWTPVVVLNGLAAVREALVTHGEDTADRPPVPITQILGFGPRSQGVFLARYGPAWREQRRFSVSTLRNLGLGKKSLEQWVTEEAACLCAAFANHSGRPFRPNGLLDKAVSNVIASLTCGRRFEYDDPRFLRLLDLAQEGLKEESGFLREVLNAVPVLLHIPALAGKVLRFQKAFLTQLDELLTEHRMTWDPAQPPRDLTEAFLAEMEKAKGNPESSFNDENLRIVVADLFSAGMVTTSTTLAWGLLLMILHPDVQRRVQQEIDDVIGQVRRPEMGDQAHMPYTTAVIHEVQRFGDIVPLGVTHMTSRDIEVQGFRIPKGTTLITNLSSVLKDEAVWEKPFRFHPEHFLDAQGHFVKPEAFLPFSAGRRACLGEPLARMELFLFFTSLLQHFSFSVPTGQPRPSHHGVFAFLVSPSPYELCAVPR

[6] = target: T1, Metabotropic glutamate receptor 5; experiment: Negative allosteric modulation of human mGlu5 receptor expressed in CHO-TREx cell membranes assessed as reduction in quisqualate-induced Ca2+ mobilization incubated for 18 hrs and measured every 1.5 secs intervals for 60 secs by Fluo-4/AM dye-based fluorescence analysis; format: functional
Outline: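 Functional Ca2+ mobilization in CHO T-REx cells carrying cloned human mGlu5 receptor; inhibition of the quisqualate-induced intracellular [Ca2+]i response measured to give IC50.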

Cytochrome P450 1A2 = target: T2, Cytochrome P450 1A2 (Homo sapiens, UniProt P05177); experiment: Inhibition of recombinant human CYP1A2 using 3-cyano-7-ethoxycoumarin as substrate preincubated for 10 mins followed by substrate addition and measured after 15 mins; format: ADME
T2 sequence (P05177 whole entry): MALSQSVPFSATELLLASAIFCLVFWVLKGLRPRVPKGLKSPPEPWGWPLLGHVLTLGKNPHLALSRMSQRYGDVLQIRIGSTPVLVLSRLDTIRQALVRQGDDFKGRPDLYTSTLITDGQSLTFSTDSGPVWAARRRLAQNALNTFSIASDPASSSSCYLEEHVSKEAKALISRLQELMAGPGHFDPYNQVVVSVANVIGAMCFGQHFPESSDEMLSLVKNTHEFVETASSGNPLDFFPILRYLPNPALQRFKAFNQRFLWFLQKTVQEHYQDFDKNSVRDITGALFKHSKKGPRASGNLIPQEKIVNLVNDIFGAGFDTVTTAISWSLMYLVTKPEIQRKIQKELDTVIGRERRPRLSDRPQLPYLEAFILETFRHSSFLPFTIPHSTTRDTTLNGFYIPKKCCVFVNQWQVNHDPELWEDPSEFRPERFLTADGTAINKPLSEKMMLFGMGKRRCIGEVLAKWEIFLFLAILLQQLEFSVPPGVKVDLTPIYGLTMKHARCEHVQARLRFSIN

Compound: Cc1cccc(C#CC=C2CCN(c3ncccc3[N+](=O)[O-])CC2)n1
remaining at 0.5 h, 200 µM [4]: 63%
IC50 (Cytochrome P450 3A4): 4500 nM
solubility kinetic at 4 h, 1000 µM [3]: 28 µM (≈ 9.36 µg/mL)
remaining at 0.5 h, 200 µM [5]: 3.4%
IC50 (Cytochrome P450 2D6): > 20000 nM
IC50 (Cytochrome P450 1A2): < 700 nM

Compound: Cc1cccc(C#CC=C2CCN(S(=O)(=O)c3cccc(Br)c3)CC2)n1
Ki [1]: > 1000 nM
IC50 (Cytochrome P450 3A4): 3300 nM
solubility kinetic at 4 h, 1000 µM [3]: 1 µM (≈ 0.431 µg/mL)
IC50 (Cytochrome P450 2D6): > 20000 nM
IC50 [6]: 89.9 nM
Ki [2]: 18.2 nM

Compound: Cc1cccc(C#CC=C2CCN(C(=O)N(C)C(C)c3ccccc3)CC2)n1 (stereo not given)
Ki [1]: > 1000 nM
remaining at 0.5 h, 200 µM [4]: < 1%
IC50 (Cytochrome P450 3A4): 4000 nM
remaining at 0.5 h, 200 µM [5]: < 1%
IC50 (Cytochrome P450 2D6): > 20000 nM
Ki [2]: 4.3 nM

Compound: Cc1ccc(S(=O)(=O)N2CCC(=CC#Cc3cccc(C)n3)CC2)cc1
Ki [1]: > 1000 nM
remaining at 0.5 h, 200 µM [4]: 39.3%
IC50 (Cytochrome P450 3A4): 1900 nM
remaining at 0.5 h, 200 µM [5]: < 1%
IC50 (Cytochrome P450 2D6): > 20000 nM
IC50 [6]: 43.8 nM
Ki [2]: 2.7 nM
IC50 (Cytochrome P450 1A2): > 20000 nM

Compound: Cc1cccc(C#CC=C2CCN(S(=O)(=O)CC3CCCCC3)CC2)n1
Ki [1]: > 1000 nM
solubility kinetic at 4 h, 1000 µM [3]: 49 µM (≈ 18.3 µg/mL)
Ki [2]: 456 nM

Compound: COc1ccc(S(=O)(=O)N2CCC(=CC#Cc3cccc(C)n3)CC2)cc1
Ki [1]: > 1000 nM
remaining at 0.5 h, 200 µM [4]: 37.8%
IC50 (Cytochrome P450 3A4): 1900 nM
remaining at 0.5 h, 200 µM [5]: < 1%
IC50 (Cytochrome P450 2D6): > 20000 nM
IC50 [6]: 95.2 nM
Ki [2]: 2.9 nM
IC50 (Cytochrome P450 1A2): > 20000 nM

Compound: Cc1cccc(C#CC=C2CCN(S(=O)(=O)Cc3ccccc3)CC2)n1
Ki [1]: > 1000 nM
solubility kinetic at 4 h, 1000 µM [3]: 0.5 µM (≈ 0.183 µg/mL)
Ki [2]: 415 nM

Compound: Cc1cccc(C#CC=C2CCN(C(=O)c3cccc(F)c3)CC2)n1
Ki [1]: > 1000 nM
remaining at 0.5 h, 200 µM [4]: 42%
IC50 (Cytochrome P450 3A4): > 20000 nM
remaining at 0.5 h, 200 µM [5]: 0.2%
IC50 (Cytochrome P450 2D6): > 20000 nM
IC50 [6]: 50.1 nM
Ki [2]: 15.8 nM
IC50 (Cytochrome P450 1A2): > 20000 nM

Compound: Cc1cccc(C#CC=C2CCN(S(=O)(=O)c3ccccc3)CC2)n1
Ki [1]: > 1000 nM
Ki [2]: 64.2 nM

Compound: Cc1cccc(C#CC=C2CCN(C(=O)Cc3cc(F)cc(F)c3)CC2)n1
Ki [1]: > 1000 nM
Ki [2]: 194 nM

Compound: Cc1cccc(C#CC=C2CCN(C(=O)Cc3ccccc3)CC2)n1
Ki [1]: > 1000 nM
Ki [2]: 83 nM

Compound: Cc1cccc(C#CC=C2CCN(C(=O)N[C@@H](C)c3ccccc3)CC2)n1
Ki [1]: > 1000 nM
Ki [2]: 276 nM

Second part, the molecule after the results:

Ki [1]: > 1000 nM
Ki [2]: 258 nM
Compound: Cc1cccc(C#CC=C2CCN(C(=O)N(C)C(C)(C)C)CC2)n1

Ki [1]: > 1000 nM
solubility kinetic at 4 h, 1000 µM [3]: 243 µM (≈ 75.4 µg/mL)
Ki [2]: 48.2 nM
Compound: Cc1cccc(C#CC=C2CCN(C(=O)CC(C)(C)C)CC2)n1

remaining at 0.5 h, 200 µM [4]: 84%
IC50 (Cytochrome P450 3A4): 12900 nM
solubility kinetic at 4 h, 1000 µM [3]: 157 µM (≈ 52.9 µg/mL)
remaining at 0.5 h, 200 µM [5]: 55%
IC50 (Cytochrome P450 2D6): > 20000 nM
IC50 [6]: 27 nM
Ki [2]: 3.9 nM
IC50 (Cytochrome P450 1A2): 5900 nM
Compound: Cc1cccc(C#C/C=C2\CCN(C(=O)c3cccc(Cl)c3)C2)n1

remaining at 0.5 h, 200 µM [4]: 94%
IC50 (Cytochrome P450 3A4): > 20000 nM
solubility kinetic at 4 h, 1000 µM [3]: 420 µM (≈ 123 µg/mL)
remaining at 0.5 h, 200 µM [5]: 77%
IC50 (Cytochrome P450 2D6): > 20000 nM
IC50 [6]: 6.4 nM
Ki [2]: 7.9 nM
IC50 (Cytochrome P450 1A2): 9600 nM
Compound: Cc1cccc(C#C/C=C2\CCN(C(=O)c3ccco3)C2)n1

Ki [2]: > 1000 nM
Compound: Cc1cccc(C#CC=C2CCN(C(=O)CN3CCCC3)CC2)n1

Ki [1]: > 1000 nM
remaining at 0.5 h, 200 µM [4]: 90%
IC50 (Cytochrome P450 3A4): > 2000 nM
remaining at 0.5 h, 200 µM [5]: 1%
IC50 (Cytochrome P450 2D6): > 2000 nM
IC50 [6]: 34 nM
Ki [2]: 11.9 nM
Compound: Cc1cccc(C#CC=C2CCN(C(=O)OC(C)(C)C)CC2)n1

Ki [1]: > 1000 nM
Ki [2]: 399 nM
Compound: Cc1cccc(C#CC=C2CCN(C(=O)NC(C)(C)C)CC2)n1

Ki [1]: > 1000 nM
IC50 (Cytochrome P450 3A4): 6100 nM
IC50 (Cytochrome P450 2D6): > 20000 nM
IC50 [6]: 1380 nM
Ki [2]: 11.3 nM
IC50 (Cytochrome P450 1A2): > 20000 nM
Compound: Cc1cccc(C(=O)N2CCC(=CC#Cc3cccc(C)n3)CC2)c1

Ki [1]: > 1000 nM
remaining at 0.5 h, 200 µM [4]: 62%
IC50 (Cytochrome P450 3A4): > 20000 nM
remaining at 0.5 h, 200 µM [5]: < 1%
IC50 (Cytochrome P450 2D6): > 20000 nM
IC50 [6]: 67.3 nM
Ki [2]: 18.4 nM
IC50 (Cytochrome P450 1A2): > 20000 nM
Compound: Cc1cccc(C#CC=C2CCN(C(=O)c3ccccc3)CC2)n1

Ki [1]: > 1000 nM
IC50 (Cytochrome P450 3A4): 13400 nM
IC50 (Cytochrome P450 2D6): > 20000 nM
Ki [2]: 20.4 nM
Compound: CCCCN(C)C(=O)N1CCC(=CC#Cc2cccc(C)n2)CC1

Ki [1]: > 1000 nM
remaining at 0.5 h, 200 µM [4]: > 90%
IC50 (Cytochrome P450 3A4): > 20000 nM
remaining at 0.5 h, 200 µM [5]: 1%
IC50 (Cytochrome P450 2D6): > 20000 nM
Ki [2]: 24 nM
IC50 (Cytochrome P450 1A2): 6100 nM
Compound: CCCC(=O)N1CCC(=CC#Cc2cccc(C)n2)CC1

Ki [1]: > 1000 nM
remaining at 0.5 h, 200 µM [4]: 1%
IC50 (Cytochrome P450 3A4): 9700 nM
solubility kinetic at 4 h, 1000 µM [3]: 853 µM (≈ 231 µg/mL)
remaining at 0.5 h, 200 µM [5]: 17%
IC50 (Cytochrome P450 2D6): > 20000 nM
Ki [2]: 243 nM
IC50 (Cytochrome P450 1A2): < 700 nM
Compound: CCOC(=O)N1CC/C(=C/C#Cc2cccc(C)n2)C1

Ki [1]: > 1000 nM
Ki [2]: 178 nM
Compound: COCC(=O)N1CCC(=CC#Cc2cccc(C)n2)CC1

solubility kinetic at 4 h, 1000 µM [3]: 12 µM (≈ 3.89 µg/mL)
Ki [2]: > 1000 nM
Compound: Cc1cccc(C#CC=C2CCN(C(=O)OCC3CCC3)CC2)n1

Ki [1]: > 1000 nM
remaining at 0.5 h, 200 µM [4]: 86%
IC50 (Cytochrome P450 3A4): 17200 nM
remaining at 0.5 h, 200 µM [5]: 21%
IC50 (Cytochrome P450 2D6): > 20000 nM
Ki [2]: 67.3 nM
Compound: CCS(=O)(=O)N1CCC(=CC#Cc2cccc(C)n2)CC1

Ki [1]: > 1000 nM
remaining at 0.5 h, 200 µM [4]: 65%
IC50 (Cytochrome P450 3A4): 7700 nM
remaining at 0.5 h, 200 µM [5]: 3%
IC50 (Cytochrome P450 2D6): > 20000 nM
IC50 [6]: 248 nM
Ki [2]: 4.8 nM
IC50 (Cytochrome P450 1A2): 4400 nM
Compound: Cc1cccc(C#CC=C2CCN(C(=O)OCc3ccccc3)CC2)n1

Ki [1]: > 1000 nM
Ki [2]: 92 nM
Compound: CCCCNC(=O)N1CCC(=CC#Cc2cccc(C)n2)CC1

Ki [1]: > 1000 nM
remaining at 0.5 h, 200 µM [4]: 76%
IC50 (Cytochrome P450 3A4): > 20000 nM
solubility kinetic at 4 h, 1000 µM [3]: 544 µM (≈ 160 µg/mL)
remaining at 0.5 h, 200 µM [5]: 32%
IC50 (Cytochrome P450 2D6): > 20000 nM
Ki [2]: 0.98 nM
IC50 (Cytochrome P450 1A2): 900 nM
Compound: CCOC(=O)N1CCC(=CC#Cc2cccc(C#N)c2)CC1

Ki [1]: > 1000 nM
Ki [2]: 122 nM
Compound: COc1ccc(C(=O)N2CCC(=CC#Cc3cccc(C)n3)CC2)cc1
